Test results published in ChEMBL document CHEMBL3877271, “Antagonizing STAT3 activation with benzo[b]thiophene 1, 1-dioxide based small molecules” (Eur J Med Chem, 2017).
The source made the active and inactive calls. The calls are words filed in the database; no cut-off is given here.

Experiments:
MDA-MB-231 [1] = test: Induction of apoptosis in human MDA-MB-231 cells assessed as live cells at 1 uM after 24 hrs by Annexin-V FITC/propidium iodide staining based flow cytometry (reference value: 90.3%); type: functional
MDA-MB-231 [2] = test: Induction of apoptosis in human MDA-MB-231 cells assessed as live cells at 7 uM after 24 hrs by Annexin-V FITC/propidium iodide staining based flow cytometry (reference value: 90.3%); type: functional
MDA-MB-231 [3] = test: Induction of apoptosis in human MDA-MB-231 cells assessed as late apoptotic cells at 1 uM after 24 hrs by Annexin-V FITC/propidium iodide staining based flow cytometry (reference value: 1.8%); type: functional
[4] = Antiproliferative activity against human MDA-MB-231 cells after 72 hrs by MTT assay; type: functional, cell-based; conditions: MDA-MB-231, 72 h
Method in brief: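 Cells in RPMI-1640 with 10% FBS, penicillin/streptomycin, 37 °C, 5% CO₂; seeded 3000-5000 cells/well, left overnight (16 h), then medium replaced with fresh medium holding serial dilutions in triplicate for 72 h. MTT read-out; viability = absorbance of treated/solvent control × 100%. Stattic served as reference.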

MDA-MB-231 [5] = test: Induction of apoptosis in human MDA-MB-231 cells assessed as increase in cleaved caspase-3 expression at 1 to 5 uM after 24 hrs by Western blot method; type: functional, cell-based
Method in brief: (§1)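 MDA-MB-231 cells treated 24 h, trypsinised and lysed in RIPA buffer (50 mM Tris-HCl pH 7.4, 150 mM NaCl, 0.25% deoxycholate, 1% NP-40, 1 mM EDTA, protease inhibitors). Equal total protein from whole-cell lysates immunoblotted; Stattic 5 µM used as comparator.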

MDA-MB-231 [6] = test: Induction of apoptosis in human MDA-MB-231 cells assessed as early apoptotic cells at 1 uM after 24 hrs by Annexin-V FITC/propidium iodide staining based flow cytometry (reference value: 3.8%); type: functional
[7] = Effect on total STAT3 protein level in human MDA-MB-231 cells at 1 to 5 uM after 24 hrs by Western blot method; type: cell-based; conditions: mda-mb-231, 24 h; method in brief: as §1
MDA-MB-231 [8] = test: Induction of apoptosis in human MDA-MB-231 cells assessed as live cells at 3 uM after 24 hrs by Annexin-V FITC/propidium iodide staining based flow cytometry (reference value: 90.3%); type: functional
MDA-MB-231 [9] = test: Induction of apoptosis in human MDA-MB-231 cells assessed as early apoptotic cells at 5 uM after 24 hrs by Annexin-V FITC/propidium iodide staining based flow cytometry (reference value: 3.8%); type: functional
MDA-MB-231 [10] = test: Induction of ROS generation in human MDA-MB-231 cells at 5 uM after 24 hrs by DCFH-DA staining based flow cytometry relative to control; type: functional
Method in brief: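 3 × 10⁵ cells/well in 6-well plates treated 24 h (0, 1, 3, 5 µM). Medium replaced with serum-free medium holding DCFH-DA at 10 µM final, 20 min at 37 °C. Cells washed twice, trypsinised, resuspended in warm PBS and read by flow cytometry.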

[11] = Antitumor activity against mouse 4T1 cells implanted in ICR mouse assessed as tumor growth inhibition at 10 mg/kg, ip daily for 11 consecutive days measured on day 12 relative to control; type: functional; conditions: 4T1, ip, 288 h, read-out: TGI
Method in brief: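 Male ICR mice, 5 weeks old, inoculated with 2 × 10⁶ 4T1 cells at the right armpit. At 24 h, randomised into groups of 6 and dosed i.p.; vehicle PBS/DMSO (8:2) daily for 11 days. Killed day 12; tumours weighed; TI% = (1 − mean treated/mean control weight) × 100. Tumour p-STAT3 and STAT3 assessed by western blot.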

MDA-MB-231 [12] = test: Potency index, ratio of stattic IC50 to compound IC50 for human MDA-MB-231 cells; type: functional

Structure (SMILES): O=S1(=O)C=Cc2cccc(Nc3cccc(C(F)(F)F)c3)c21
- Activity (MDA-MB-231 [1]): 84.2%
- Activity (MDA-MB-231 [2]): 72.2%
- Activity (MDA-MB-231 [3]): 3.4%
- IC50 [4]: 680 nM
- Activity (MDA-MB-231 [5]): Active
- Activity (MDA-MB-231 [6]): 6.3%
- Activity [7]: Non-Toxic
- Activity (MDA-MB-231 [8]): 83.4%
- Activity (MDA-MB-231 [9]): 10.3%
- fold change (FC) (MDA-MB-231 [10]): 1.94
- inhibition in vivo at 10 mg/kg [11]: 61%
- Ratio IC50 (MDA-MB-231 [12]): 1.5 - 12
